In ChEMBL document CHEMBL1146217, “Growth inhibition of Mycobacterium bovis, Mycobacterium tuberculosis and Mycobacterium avium in vitro: effect of 1-beta-D-2'-arabinofuranosyl and 1-(2'-deoxy-2'-fluoro-beta-D-2'-ribofuranosyl) pyrimidine nucleoside analogs” (J Med Chem, 2007):
Values after ≈ are worked out from the molar mass of the structure shown.

Key:
[1] = Toxicity against human foreskin fibroblast cells after 3 days by MTT test; type: cell-based
How it was run: (§1)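 MTT viability assay. Vero or HFF cells seeded at 2.5 × 10⁵ cells/well and left to attach 6-8 h. Exposed to compound at 100, 50, 25, 12.5, 6.3 and 1.5 µg/mL for 3 days at 37 °C, with a DMSO control. MTT added for 4 h, then solubilized overnight; absorbance read at 560-650 nm.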

Vero = assay: Toxicity against Vero cells after 3 days by MTT test; type: cell-based; conditions: chlorocebus sabaeus, 72 h; how it was run: as §1
Mycobacterium avium = assay: Antimycobacterial activity against Mycobacterium avium ATCC 25291 at 100 ug/mL by microplate Alamar blue assay; type: functional
How it was run: (§2)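 MABA with M. bovis BCG, M. tuberculosis H37Ra or M. avium ATCC 25291. DMSO stocks (10 mg/mL) diluted in 7H9GC; final inoculum 2.5 × 10⁵ CFU/mL. Incubated 6 days, then alamar blue plus Tween 80 added and read by fluorescence after about 24 h. […]. Tested in triplicate at 100, 50, 10 and 1 µg/mL; two experiments, mean reported.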

[2] = test system: Mycobacterium tuberculosis; assay: Antimycobacterial activity against Mycobacterium tuberculosis H37Ra at 100 ug/mL by microplate Alamar blue assay; type: functional; how it was run: as §2
Streptococcus pyogenes = assay: Antibacterial activity Streptococcus pyogenes ATCC 19615 after 16 to 20 hrs by broth microdilution method; type: functional; conditions: Streptococcus pyogenes, ATCC 19615
How it was run: (§3)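 Broth microdilution MIC. Exponentially growing bacteria diluted in sterile liquid medium to a final inoculum of 1 × 10⁴ CFU/mL. Cultured with compound dilutions for 16-20 h; compounds tested at 100, 50, 10 and 1 µg/mL. MIC taken as the concentration giving 100% inhibition of bacterial growth.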

Enterococcus faecalis = assay: Antibacterial activity Enterococcus faecalis ATCC 29212 after 16 to 20 hrs by broth microdilution method; type: functional; conditions: Enterococcus faecalis, ATCC 29212; how it was run: as §3
Staphylococcus aureus = assay: Antibacterial activity against Staphylococcus aureus ATCC 25923 after 16 to 20 hrs by broth microdilution method; type: functional; conditions: for MIC: Staphylococcus aureus, ATCC 25923; how it was run: as §3
Proteus vulgaris = assay: Antibacterial activity against Proteus vulgaris ATCC 49132 after 16 to 20 hrs by broth microdilution method; type: functional; how it was run: as §3
[3] = test system: Mycobacterium tuberculosis; assay: Antimycobacterial activity against Mycobacterium tuberculosis H37Ra at 10 ug/mL by microplate Alamar blue assay; type: functional; how it was run: as §2
[4] = test system: Mycobacterium tuberculosis; assay: Antimycobacterial activity against Mycobacterium tuberculosis H37Ra by microplate Alamar blue assay; type: functional
How it was run: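 Same alamar blue microplate setup (7H9GC, 2.5 × 10⁵ CFU/mL, 6 days, then dye read after about 24 h), using 2-fold compound dilutions. MIC90 is the lowest concentration giving about 90% inhibition relative to bacteria-only wells after background subtraction. Visual MIC is the lowest concentration preventing the blue-to-pink change.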

Streptococcus pneumoniae = assay: Antibacterial activity Streptococcus pneumoniae ATCC 49619 after 16 to 20 hrs by broth microdilution method; type: functional; conditions: Streptococcus pneumoniae, ATCC 49619; how it was run: as §3
Bacillus subtilis = assay: Antibacterial activity against Bacillus subtilis ATCC 6633 after 16 to 20 hrs by broth microdilution method; type: functional; conditions: Bacillus subtilis, ATCC 6633; how it was run: as §3
Listeria monocytogenes = assay: Antibacterial activity Listeria monocytogenes ATCC 15313 after 16 to 20 hrs by broth microdilution method; type: functional; conditions: Listeria monocytogenes, ATCC 15313; how it was run: as §3
Pseudomonas aeruginosa = assay: Antibacterial activity against Pseudomonas aeruginosa […] after 16 to 20 hrs by broth microdilution method; type: functional; conditions: Pseudomonas aeruginosa, ATCC 13048; how it was run: as §3
Klebsiella aerogenes = assay: Antibacterial activity against Enterobacter aerogenes after 16 to 20 hrs by broth microdilution method; type: functional; conditions: Klebsiella aerogenes; how it was run: as §3
Escherichia coli = assay: Antibacterial activity against Escherichia coli ATCC 25922 after 16 to 20 hrs by broth microdilution method; type: functional; conditions: Escherichia coli, ATCC 25922; how it was run: as §3
[5] = test system: Staphylococcus epidermidis; assay: Antibacterial activity against Staphylococcus epidermidis ATCC 14990 after 16 to 20 hrs by broth microdilution method; type: functional; conditions: for MIC: Staphylococcus epidermidis, ATCC 14990; how it was run: as §3
[6] = test system: Mycobacterium tuberculosis; assay: Antimycobacterial activity against Mycobacterium tuberculosis H37Ra at 50 ug/mL by microplate Alamar blue assay; type: functional; how it was run: as §2
Salmonella typhimurium = assay: Antibacterial activity against Salmonella Typhimurium after 16 to 20 hrs by broth microdilution method; type: functional, Salmonella enterica subsp. enterica serovar Typhimurium; conditions: Salmonella enterica; how it was run: as §3

Compound: CCCCCC#Cc1cn([C@@H]2O[C@H](CO)[C@@H](O)[C@H]2F)c(=O)[nH]c1=O
- CC50 at 72 h [1]: > 100 µg/mL
- CC10 (Vero): > 100 µg/mL
- inhibition at 100 µg/mL (Mycobacterium avium): 0%
- inhibition at 100 µg/mL [2]: 50%

Compound: O=c1[nH]c(=O)n([C@@H]2O[C@H](CO)[C@@H](O)[C@@H]2O)cc1C(O)C(Br)Br (some centres undefined)
- inhibition at 100 µg/mL (Mycobacterium avium): 0%
- inhibition at 100 µg/mL [2]: 0%

Compound: CCOC(=O)/C=C/c1cn([C@@H]2O[C@H](CO)[C@@H](O)[C@H]2F)c(=O)[nH]c1=O
- inhibition at 100 µg/mL (Mycobacterium avium): 0%
- inhibition at 100 µg/mL [2]: 0%

Compound: COC(CI)c1cn([C@@H]2O[C@H](CO)[C@@H](O)[C@@H]2O)c(=O)[nH]c1=O (some centres undefined)
- inhibition at 100 µg/mL (Mycobacterium avium): 0%
- inhibition at 100 µg/mL [2]: 0%

Compound: CCCCCCCCCCCCC#Cc1cn([C@@H]2O[C@H](CO)[C@@H](O)[C@H]2F)c(=O)[nH]c1=O
- MIC (Streptococcus pyogenes): > 100 µg/mL
- CC50 at 72 h [1]: > 100 µg/mL
- MIC (Enterococcus faecalis): > 100 µg/mL
- Inhibition (Staphylococcus aureus): 100%
- MIC (Staphylococcus aureus): 100 µg/mL (≈ 228 µM)
- MIC (Proteus vulgaris): > 100 µg/mL
- inhibition at 10 µg/mL [3]: 50%
- MIC90 [4]: 10 µg/mL (≈ 22.8 µM)
- MIC (Streptococcus pneumoniae): > 100 µg/mL
- MIC (Bacillus subtilis): > 100 µg/mL
- MIC (Listeria monocytogenes): > 100 µg/mL
- CC10 (Vero): > 100 µg/mL
- MIC (Pseudomonas aeruginosa): > 100 µg/mL
- inhibition at 100 µg/mL (Mycobacterium avium): 20%
- inhibition at 100 µg/mL [2]: 100%
- MIC (Klebsiella aerogenes): > 100 µg/mL
- MIC (Escherichia coli): > 100 µg/mL
- Inhibition [5]: 100%
- MIC [5]: 100 µg/mL (≈ 228 µM)
- inhibition at 50 µg/mL [6]: 100%
- MIC (Salmonella typhimurium): > 100 µg/mL

Compound: O=c1[nH]c(=O)n([C@@H]2O[C@H](CO)[C@@H](O)[C@@H]2O)cc1Cl
- inhibition at 100 µg/mL (Mycobacterium avium): 0%
- inhibition at 100 µg/mL [2]: 0%

Compound: CCOC(=O)/C=C/c1cn([C@@H]2O[C@H](CO)[C@@H](O)[C@@H]2O)c(=O)[nH]c1=O
- inhibition at 100 µg/mL (Mycobacterium avium): 0%
- inhibition at 100 µg/mL [2]: 0%

Compound: O=C(O)/C=C/c1cn([C@@H]2O[C@H](CO)[C@@H](O)[C@H]2F)c(=O)[nH]c1=O
- inhibition at 100 µg/mL (Mycobacterium avium): 0%
- inhibition at 100 µg/mL [2]: 0%

Compound: Cc1cn([C@@H]2O[C@H](CO)[C@@H](O)[C@H]2F)c(=O)[nH]c1=S
- inhibition at 100 µg/mL (Mycobacterium avium): 0%
- inhibition at 100 µg/mL [2]: 25%

Compound: CCCc1ccc(C#Cc2cn([C@@H]3O[C@H](CO)[C@@H](O)[C@@H]3O)c(=O)[nH]c2=O)cc1
- CC50 at 72 h [1]: > 100 µg/mL
- MIC90 [4]: 100 µg/mL (≈ 259 µM)
- CC10 (Vero): > 100 µg/mL
- inhibition at 100 µg/mL (Mycobacterium avium): 25%
- inhibition at 100 µg/mL [2]: 100%
- inhibition at 50 µg/mL [6]: 50%

Compound: CCCCCCCCCCCCC#Cc1cn([C@@H]2O[C@H](CO)[C@@H](O)[C@@H]2O)c(=O)[nH]c1=O
- CC50 at 72 h [1]: > 100 µg/mL
- inhibition at 10 µg/mL [3]: 50%
- MIC90 [4]: 10 µg/mL (≈ 22.9 µM)
- CC10 (Vero): > 100 µg/mL
- inhibition at 100 µg/mL (Mycobacterium avium): 0%
- inhibition at 100 µg/mL [2]: 100%
- inhibition at 50 µg/mL [6]: 100%

Compound: O=c1[nH]c(=O)n([C@@H]2O[C@H](CO)[C@@H](O)[C@@H]2O)cc1C(O)CI (some centres undefined)
- inhibition at 100 µg/mL (Mycobacterium avium): 0%
- inhibition at 100 µg/mL [2]: 0%

Compound: CCOC(=O)C(Cl)C(O)c1cn([C@@H]2O[C@H](CO)[C@@H](O)[C@H]2F)c(=O)[nH]c1=O (some centres undefined)
- inhibition at 100 µg/mL (Mycobacterium avium): 0%
- inhibition at 100 µg/mL [2]: 0%

Compound: CCOC(=O)C(Br)C(O)c1cn([C@@H]2O[C@H](CO)[C@@H](O)[C@H]2F)c(=O)[nH]c1=O (some centres undefined)
- inhibition at 100 µg/mL (Mycobacterium avium): 0%
- inhibition at 100 µg/mL [2]: 0%

Compound: O=c1[nH]c(=O)n([C@@H]2O[C@H](CO)[C@@H](O)[C@H]2F)cc1Br
- inhibition at 100 µg/mL (Mycobacterium avium): 0%
- inhibition at 100 µg/mL [2]: 0%

Compound: O=c1[nH]c(=O)n([C@@H]2O[C@H](CO)[C@@H](O)[C@@H]2O)cc1C(O)C(Cl)Cl (some centres undefined)
- inhibition at 100 µg/mL (Mycobacterium avium): 0%
- inhibition at 100 µg/mL [2]: 0%

Compound: NNC(=O)c1ccncc1 [ISONIAZID]
- MIC (Streptococcus pyogenes): > 100 µg/mL
- MIC (Enterococcus faecalis): > 100 µg/mL
- MIC (Staphylococcus aureus): > 100 µg/mL
- MIC (Proteus vulgaris): > 100 µg/mL
- MIC (Streptococcus pneumoniae): > 100 µg/mL
- MIC (Bacillus subtilis): > 100 µg/mL
- MIC (Listeria monocytogenes): > 100 µg/mL
- MIC (Pseudomonas aeruginosa): > 100 µg/mL
- MIC (Klebsiella aerogenes): > 100 µg/mL
- MIC (Escherichia coli): > 100 µg/mL
- MIC [5]: > 100 µg/mL
- MIC (Salmonella typhimurium): > 100 µg/mL

Compound: O=C(O)C(I)C(O)c1cn([C@@H]2O[C@H](CO)[C@@H](O)[C@H]2F)c(=O)[nH]c1=O (some centres undefined)
- inhibition at 100 µg/mL (Mycobacterium avium): 0%
- inhibition at 100 µg/mL [2]: 0%

Compound: O=c1[nH]c(=S)ccn1[C@@H]1O[C@H](CO)[C@@H](O)[C@H]1F
- inhibition at 100 µg/mL (Mycobacterium avium): 0%
- inhibition at 100 µg/mL [2]: 25%

Compound: O=c1[nH]c(=O)n([C@@H]2O[C@H](CO)[C@@H](O)[C@@H]2O)cc1Br
- inhibition at 100 µg/mL (Mycobacterium avium): 0%
- inhibition at 100 µg/mL [2]: 0%

Compound: CCCCCC#Cc1cn([C@@H]2O[C@H](CO)[C@@H](O)[C@@H]2O)c(=O)[nH]c1=O
- inhibition at 100 µg/mL (Mycobacterium avium): 0%
- inhibition at 100 µg/mL [2]: 25%

Compound: O=c1[nH]c(=S)ccn1[C@@H]1O[C@H](CO)[C@@H](O)[C@@H]1O
- inhibition at 100 µg/mL (Mycobacterium avium): 0%
- inhibition at 100 µg/mL [2]: 0%

Compound: O=c1[nH]c(=O)n([C@@H]2O[C@H](CO)[C@@H](O)[C@H]2F)cc1Cl
- inhibition at 100 µg/mL (Mycobacterium avium): 0%
- inhibition at 100 µg/mL [2]: 20%

Compound: CCCCCCCCC#Cc1cn([C@@H]2O[C@H](CO)[C@@H](O)[C@@H]2O)c(=O)[nH]c1=O
- CC50 at 72 h [1]: > 100 µg/mL
- inhibition at 10 µg/mL [3]: 10%
- MIC90 [4]: 100 µg/mL (≈ 263 µM)
- CC10 (Vero): > 100 µg/mL
- inhibition at 100 µg/mL (Mycobacterium avium): 50%
- inhibition at 100 µg/mL [2]: 100%
- inhibition at 50 µg/mL [6]: 50%

Compound: Cc1cn([C@@H]2O[C@H](CO)[C@@H](O)[C@@H]2O)c(=O)[nH]c1=S
- inhibition at 100 µg/mL (Mycobacterium avium): 0%
- inhibition at 100 µg/mL [2]: 0%

Compound: O=C(O)/C=C/c1cn([C@@H]2O[C@H](CO)[C@@H](O)[C@@H]2O)c(=O)[nH]c1=O
- inhibition at 100 µg/mL (Mycobacterium avium): 0%
- inhibition at 100 µg/mL [2]: 0%

Compound: CCCCCCCCCCCC#Cc1cn([C@@H]2O[C@H](CO)[C@@H](O)[C@@H]2O)c(=O)[nH]c1=O
- CC50 at 72 h [1]: > 100 µg/mL
- inhibition at 10 µg/mL [3]: 50%
- MIC90 [4]: 10 µg/mL (≈ 23.7 µM)
- CC10 (Vero): > 100 µg/mL
- inhibition at 100 µg/mL (Mycobacterium avium): 25%
- inhibition at 100 µg/mL [2]: 100%
- inhibition at 50 µg/mL [6]: 100%
